The source of these data is article PMC11297572 (International Journal of Nanomedicine, 2024).

SMILES strings stand for the structures. Converted amounts (≈) assume the structure as drawn. “Also recorded” adds a separate entry of the source.

The subject of data set [1] is A549 subcutaneous transplanted tumor. The data set is described as follows: In vivo antitumor efficacy in tumor-bearing nude mice. The settings on record: 21 days of administration. The essentials: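 The xenograft model used A549 cells. Treatment ran for 21 days with body weight tracked against the start of dosing; n = 5 per group. At the end, surviving mice were killed and tumors were excised and weighed to calculate tumor inhibition rate.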

For data set [2], the system named is A549 cells. The data set is described as follows: MTT growth inhibition of A549 cells. To be noted: Homo sapiens. In kind it is cell-based. The essentials:
(§1)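 Cells were grown in RPMI 1640 or DMEM with 10% FBS and 100 U/mL penicillin-streptomycin at 37 °C, 5% CO2. Log-phase cells were seeded at 3–5×10³ per well and cultured 24 h before graded drug concentrations were added. After 24 or 48 h exposure, MTT (5 mg/mL solution) was added for 3–4 h. Medium was removed, formazan dissolved in DMSO with 10 min shaking, and OD read at 490 nm. Growth inhibition rate was calculated from OD. Data are mean ± SD of triplicates.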

Data set [3] relates to heart, liver, kidney and lung tissues. Kind of data set: HE staining of organs. The settings on record: lung of nude mice after administration. It counts as in vivo.
The test system of data set [4] is A549 cells. The data set is described as follows: Apoptosis of A549 cells. It counts as cell-based, human. To be noted: 24 h.
In data set [5] the test system is A549 subcutaneous transplanted tumor. Kind of data set: HE staining of tumor tissues. In kind it is in vivo, nude mice. The settings on record: tumor tissue after 21 days. An outline of the steps:
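Subcutaneous tumors were excised after 21 days of treatment once the surviving mice were killed. Tissue was washed twice in 0.9% saline, fixed in 4% paraformaldehyde, dehydrated, paraffin-embedded and sectioned. Sections were stained with hematoxylin and eosin and assessed for pathology. All procedures were done blind.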

Data set [6] concerns H460 cells. The data set is described as follows: MTT growth inhibition of H460 cells. It counts as cell-based. To be noted: Homo sapiens. An outline of the steps: as §1
In data set [7] the test system is Ki67. Kind of data set: Immunohistochemistry of Ki67 in tumor tissues. It counts as in vivo, nude mice. The settings on record: tumor tissue after 21 days. An outline of the steps: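 Tumors were taken at the end of the 21-day study and fixed in 4% paraformaldehyde for 24 h. They were dehydrated in absolute alcohol, paraffin-embedded and sectioned. Antigen retrieval was 5 min at high temperature in 0.01 M citrate buffer, pH 6.0. Primary antibody (1:200) was applied overnight at 4 °C, then secondary antibody for 30 min at 37 °C. Sections were developed with DAB, counterstained with hematoxylin and imaged. Scoring was blind.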

With `CC(=O)O[C@H]1C(=O)[C@@]2(C)[C@H]([C@H](OC(=O)c3ccccc3)[C@]3(O)C[C@H](OC(=O)[C@H](O)[C@@H](NC(=O)c4ccccc4)c4ccccc4)C(C)=C1C3(C)C)[C@]1(OC(C)=O)CO[C@@H]1C[C@@H]2O` [PTX, paclitaxel], the body weight change entry in data set [1] (nude mice) is listed as “gradual”. This molecule yielded a tumor inhibition rate in data set [1] (tumor-bearing nude mice) of 29.95%. The IC50 in data set [2] (A549, 24 h) turned out to be 45.9 µg/mL (≈ 53.7 µM); in data set [2] (A549, 48 h), 31.7 µg/mL (≈ 37.1 µM); in data set [6] (NCI-H460, 24 h), 49.3 µg/mL (≈ 57.7 µM); in data set [6] (NCI-H460, 48 h) it was 39.4 µg/mL (≈ 46.1 µM). In addition, the “pathological changes in organs (HE staining)” value in data set [3] was “pathological changes and tumor cell infiltration; also recorded: different degrees of pathological changes and necrosis in their hearts and livers”. Moreover, the apoptosis rate in data set [4] (A549, 5 μg/mL) stood at 3.57%; in data set [4] (A549, 10 μg/mL), 7.34%; in data set [4] (A549, 20 μg/mL), 16.6%. Moreover, the “necrosis of tumor tissue (necrotic area)” value in data set [5] is recorded as “approximately 20%”. In data set [7], the “expression of Ki67 in tumor tissues” value came out at 45.88%.
